ChEMBL document CHEMBL3997769, “Discovery and preclinical evaluation of 7-benzyl-N-(substituted)-pyrrolo[3,2-d]pyrimidin-4-amines as single agents with microtubule targeting effects along with triple-acting angiokinase inhibition as antitumor agents” (Bioorg Med Chem, 2017)

Legend:
[1] = Inhibition of bovine brain tubulin assembly preincubated for 15 mins followed by GTP addition measured for 20 mins by spectrophotometric method; design: species or system Bos taurus
[2] = system: A-431; test: Cytotoxicity against human A431 cells; type: functional, cell-based
[3] = system: Chorioallantoic membrane; test: Antiangiogenic activity in Leghorn chicken egg chorioallantoic membrane assessed as inhibition of human VEGF-165/bFGF-induced blood vessels formation measured after 40 hrs by microscopic method; type: functional, tissue-based; conditions: Gallus gallus
[4] = system: HeLa; test: Growth inhibition of human HeLa cells measured after 96 hrs by sulforhodamine B assay; type: functional, cell-based
Method in brief: (§1)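 Exposed 96 h to varying compound concentrations in 0.5% DMSO. Cell protein measured by sulforhodamine B; IC50 = concentration halving the increase in cell protein versus untreated cultures.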

[5] = system: HeLa; test: Growth inhibition of human HeLa cells over expressing beta3-tubulin measured after 96 hrs by sulforhodamine B assay; type: functional, cell-based; method in brief: as §1
[6] = system: OVCAR-8; test: Growth inhibition of human OVCAR8 cells measured after 96 hrs by sulforhodamine B assay; type: functional, cell-based; conditions: OVCAR-8, 96 h
[7] = system: NCI/ADR-RES; test: Growth inhibition of human NCI/ADR-RES cells over expressing Pgp measured after 96 hrs by sulforhodamine B assay; type: functional, cell-based

Q: Which results are given for `COc1ccc(Nc2nc(C)nc3c(Cc4ccccc4)cn(C)c23)cc1`?
A: IC50 [1]: > 20000 nM; IC50 [2]: 2300 nM; IC50 [3]: 8700 nM

Q: For `COc1ccc2c(c1)CCN2c1nc(C)nc2c(Cc3ccccc3)c[nH]c12`, which IC50 [1] is on record?
A: > 20000 nM

Q: For `COc1ccc2c(c1)CCCN2c1nc(N)nc2c(Cc3ccccc3)c[nH]c12`, which IC50 [1] is on record?
A: 13000 nM

Q: Which IC50 [4] does the source give for `CC(=O)O[C@H]1C(=O)[C@@]2(C)[C@H]([C@H](OC(=O)c3ccccc3)[C@]3(O)C[C@H](OC(=O)[C@H](O)[C@@H](NC(=O)c4ccccc4)c4ccccc4)C(C)=C1C3(C)C)[C@]1(OC(C)=O)CO[C@@H]1C[C@@H]2O` [PACLITAXEL] here?
A: 5.3 nM

Q: And the IC50 [5]?
A: 16 nM

Q: What about the IC50 [6] of the same molecule?
A: 5 nM

Q: What about the IC50 [7] of the same molecule?
A: 2500 nM
